The list is not random: actives were taken first. Their share in the collection is about 3.1%.
Apaf-1 inh – human Apaf-1 inhibition | O14727 | 330,000 tested, 0.71% active | inhibition, % at 20 µM | reconstituted apoptosome caspase-3 activity, DEVD-Rh110 fluorescence; active = inhibition of at least 40% at 20 µM;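 also: plate controls were DMSO wells for no effect and DEVD-CHO caspase inhibitor wells for full effect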
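Material: cell-free apoptosome with Apaf-1, procaspase-3 and caspase-9; Buffer or medium: Hepes pH 7.5 with detergent and BSA; Reagent: cytochrome c trigger plus (Z-DEVD)2-Rh110 caspase-3 substrate; Times: compound with Apaf-1, dATP, procaspase-3 30 min, then 50 min reaction, room temperature; Technique: Rh110 fluorescence intensity.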
PAFAH2 FP inh – PAFAH2 (human) inhibition. 340,000 tested, 0.99% active. recombinant PAFAH2, FP-rhodamine activity probe, fluorescence polarization. Q99487. inhibition, % at 3.39 µM;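 active = inhibition above the mean over all tested compounds plus 3 SD, cut at about 30% in these data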;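 also: inhibitors block probe labeling of enzyme so polarization drops; 0% = enzyme with DMSO and 100% = wells lacking PAFAH2 protein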
PAFAH1B2 inh – inhibitors of human PAFAH1B2 | inhibition, % at 3.39 µM | 340,000 tested, 1.2% active | recombinant PAFAH1B2, FP-rhodamine activity probe, fluorescence polarization | P68402 | AID 492953;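 active = inhibition above the mean of all tested compounds plus 3 SD, cut at about 24% in these data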;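 also: 0% = enzyme with DMSO and 100% = wells lacking PAFAH1B2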
Target sequence (P68402 whole entry, looked up): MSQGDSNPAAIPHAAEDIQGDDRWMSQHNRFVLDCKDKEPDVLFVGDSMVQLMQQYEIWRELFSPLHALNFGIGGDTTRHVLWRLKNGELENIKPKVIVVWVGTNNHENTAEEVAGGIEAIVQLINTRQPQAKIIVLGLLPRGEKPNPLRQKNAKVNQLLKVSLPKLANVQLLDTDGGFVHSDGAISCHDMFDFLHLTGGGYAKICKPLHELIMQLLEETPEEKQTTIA
PAFAH1B3 FP inh – blocks human PAF acetylhydrolase 1B catalytic subunit 3; 340,000 tested, 0.28% active; inhibition, % at 3.39 µM; AID 492972; recombinant PAFAH1B3, FP-rhodamine probe, fluorescence polarization; Q15102;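 active = inhibition above the screen-wide average of all tested compounds plus 3 SD, cut at about 25% in these data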;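 also: 0% = enzyme with DMSO only and 100% = wells lacking PAFAH1B3 protein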
Target sequence (Q15102 whole entry, looked up): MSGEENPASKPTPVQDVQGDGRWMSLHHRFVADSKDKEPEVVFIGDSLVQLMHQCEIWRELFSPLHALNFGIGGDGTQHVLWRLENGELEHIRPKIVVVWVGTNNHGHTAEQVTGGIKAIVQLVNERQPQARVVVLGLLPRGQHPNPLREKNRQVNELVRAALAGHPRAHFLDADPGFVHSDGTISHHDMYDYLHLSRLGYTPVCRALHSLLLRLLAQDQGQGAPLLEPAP
pPAFAH FP inh – pPAFAH (human) enzyme inhibition; Q13093; recombinant pPAFAH, FP-rhodamine probe fluorescence polarization; inhibition, % at 3.39 µM; 330,000 tested, 1.5% active;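 active = inhibition above the mean inhibition across the screen plus 3 SD, cut at about 25% in these data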;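 also: inhibitors block binding of the rhodamine activity-based probe so polarization drops; 0% = enzyme with DMSO and 100% = wells lacking pPAFAH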
PAFAH2 confirm – confirmation of human PAFAH2 inhibitors; shares compounds with PAFAH2 FP inh; recombinant PAFAH2, FP-rhodamine activity probe, fluorescence polarization; inhibition, % at 3.39 µM; 2,300 tested, 65% active;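 active = mean inhibition over three repeats above a set limit taken from the earlier primary screen, cut at about 30% in these data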;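 also: inhibitor blocks binding of rhodamine activity probe so polarization falls; 0% = enzyme with DMSO and 100% = wells lacking PAFAH2 protein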
* = called active by the depositor; . = no result given.

SMILES	Apaf-1 inh	PAFAH2 FP inh	PAFAH1B2 inh	PAFAH1B3 FP inh	pPAFAH FP inh	PAFAH2 confirm
O=C(COC(=O)CC1CCCCC1)Nc1c(Cl)cccc1Cl	20	38*	7	3	20	31*
CS(=O)(=O)c1cccc(S(=O)(=O)N2CCCCCC2)c1	-11	145*	6	4	0	2
O=C(NNS(=O)(=O)c1ccc(Cl)cc1)c1ccc(S(=O)(=O)N2CCCCC2)cc1	14	-7	11	0	0	.
CC1CCCC(NC(=O)/C=C/c2c(F)cccc2Cl)C1C (stereo not drawn)	-4	9	3	2	1	.
O=C(COC(=O)c1cccs1)Nc1ccccc1C(F)(F)F	1	77*	-6	-2	14	54*
CC(CNC(=O)COC(=O)c1cccs1)c1ccccc1 (stereo not drawn)	-3	75*	1	6	1	73*
O=C(COC(=O)c1cccc(N2C(=O)c3ccccc3C2=O)c1)Nc1ccccc1	-1	70*	5	7	15	71*
CCCCCCOC(=O)c1ccc(OC(=O)c2cccnc2)cc1	7	41*	7	-4	9	32*
Cc1ccc(F)cc1NC(=O)COC(=O)COc1ccc(C#N)cc1	2	-2	3	5	15	.
Cc1ccc(S(=O)(=O)N2CCCCC2)cc1NC(=O)COC(=O)c1ccc(O)cc1	5	60*	8	6	15	67*
Nc1nc(SCC(=O)c2c(N)n(C3CC3)c(=O)[nH]c2=O)n[nH]1	2	4	3	3	.	.
O=C(COC(=O)c1ccco1)NC1CCCCC1	13	80*	-5	-1	10	68*
C=CCOc1ccc(/C=C/C(=O)OCC(=O)NCC2CCCCC2)cc1	1	68*	-1	2	8	66*
COc1ccc(OC)c(/C=C/C(=O)OCC(=O)Nc2cccc(C(C)=O)c2)c1	9	68*	0	-8	-2	62*
Cc1ccc(-c2nnc(COC(=O)c3cccs3)o2)cc1	14	54*	7	-5	5	38*
CC(=O)c1ccc(NC(=O)C(C)Sc2nnc3ccccn23)cc1 (stereo not drawn)	3	1	-1	-5	-7	.
Cc1ccc(C(=O)OCC(=O)NC2CCCC2)cc1C	5	87*	4	9	17	82*
Cc1cnc(C(=O)OCc2csc(CC(=O)Nc3ccccc3C)n2)cn1	4	4	-1	0	3	.
CCCCN(Cc1ccco1)S(=O)(=O)c1csc(C(N)=O)c1	11	-4	8	2	2	.
CC(C)c1ccccc1NCC(=O)N1CCN(Cc2ccccc2)CC1	4	1	6	12	0	.
CCC(CC)C(=O)OCC(=O)NC12CC3CC(CC(C3)C1)C2	-11	64*	10	9	4	43*
O=C(CNC(=O)C12CC3CC(CC(C3)C1)C2)N1CCN(S(=O)(=O)/C=C/c2ccccc2)CC1	18	35*	8	7	3	24
COc1ccc(/C=C/C(=O)OCC(=O)NC2CC2)c(OC)c1	-2	83*	1	10	4	79*
O=C(COC(=O)c1ccco1)NCc1ccccc1Cl	6	58*	3	1	-5	38*
CN(Cc1ccccc1)C(=O)c1ccc(NC(=O)Cc2cccc(NC(=O)C3CCCN(C(=O)C4CCC4)C3)c2)cc1 (stereo not drawn)	16	-4	4	6	-5	.
SMILES	Apaf-1 inh	PAFAH2 FP inh	PAFAH1B2 inh	PAFAH1B3 FP inh	pPAFAH FP inh	PAFAH2 confirm
CCc1cc2c(=O)oc(-c3ccc(F)cc3)nc2s1	16	82*	-6	-2	14	84*
CNS(=O)(=O)c1cccc(C(=O)OCC(=O)Nc2ccccc2F)c1	-4	24	0	-1	2	.
C=CCc1ccc(OCCOc2cccc3ccc(C)nc23)c(OC)c1	6	1	4	2	-4	.
COc1ccc(C(=O)N/C(=C/c2ccccc2F)C(=O)NCCN2CCOCC2)cc1OC	9	-1	-2	9	-3	.
O=C(COC(=O)/C=C/c1ccc(S(=O)(=O)N2CCOCC2)cc1)NCc1ccc(F)cc1	4	39*	2	21	9	34*
COC(=O)[C@@]1(Cc2ccc(F)cc2)[C@H]2c3cc(C(=O)N4CCCC4)n(CCCNc4ncc(C(F)(F)F)cc4Cl)c3C[C@H]2CN1C(=O)c1ccccc1	10	-10	1	-1	15	.
Cc1oc(-c2ccccc2F)nc1CS(=O)CC(=O)NCc1ccc(F)cc1 (stereo not drawn)	2	5	6	8	0	.
Oc1c(/C=C/C=C/C=Nc2ccccc2)sc(=S)n1Cc1ccccc1	15	.	.	.	23	.
CCCN1CCc2nc(SCC(=O)Nc3ccc(C)c(Cl)c3)[nH]c(=O)c2C1	12	3	3	0	3	.
O=C(NC(=S)Nc1cccc2cnccc12)c1ccccc1	9	4	-5	7	0	.
O=C(COC(=O)c1ccc(F)c(S(=O)(=O)N2CCOCC2)c1)NCCc1ccc(F)cc1	6	30*	-3	1	5	21
C=C(C)COc1ccc2c(C)c(C)c(=O)oc2c1OCC(=C)C	13	38*	3	4	9	40*
O=C(NC(=S)Nc1ccc(Cl)c(C(=O)O)c1)c1ccco1	-10	6	-1	8	5	.
COc1cc(NC(=O)C2C3CCC(O3)C2C(=O)O)cc(OC)c1 (stereo not drawn)	-3	-1	1	11	3	.
O=C(N/N=C/c1cc([N+](=O)[O-])ccc1O)C1CCCCC1	0	59*	9	7	8	41*
COC(=O)c1ccc(Cn2nc(-c3cc(C)ccc3C)ccc2=O)cc1	16	-5	2	0	.	.
CC(=O)Nc1ccc(NC(=O)C(C)O/N=C/c2cccc([N+](=O)[O-])c2)cc1 (stereo not drawn)	-4	30*	2	4	6	-3
O=C(OCc1nnc(-c2ccccc2)o1)c1ccc(CO)cc1	-4	55*	0	8	2	56*
COc1ccc(C(=O)OCC(=O)Nc2ccccc2)cc1[N+](=O)[O-]	1	71*	7	3	8	73*
N#C/C(=C/c1cc(Cl)c(O)c(Cl)c1)C(=O)N1CCCCC1	0	9	7	4	6	.
CC(C)CNC(=O)COC(=O)c1ccccc1SCC(=O)NCC(C)C	0	44*	2	11	2	32*
O=[N+]([O-])c1ccc(SCCc2ccncc2)cc1	1	34*	5	6	5	7
Cc1nc(NC(=O)COC(=O)c2cc3c(s2)CCC(C)C3)c(Cl)cc1Cl (stereo not drawn)	17	17	-3	-2	10	.
CCCCOC(=O)c1ccc(O)cc1	5	2	2	6	0	.
O=C(COC(=O)c1cccc(S(=O)(=O)N2CCCCC2)c1)NC1CCCCC1	11	77*	2	11	6	76*
CCOc1ncccc1C(=O)Nc1cccc(S(=O)(=O)N2CCOCC2)c1	-3	0	3	10	3	.
